The results in this text go back to ChEMBL document CHEMBL4041550, “Structure-Activity Relationship Study of QL47: A Broad-Spectrum Antiviral Agent” (ACS Med Chem Lett, 2017).

In general, CC50 refers to the concentration giving 50% cytotoxicity. The term pIC50 denotes the IC50 on a negative log10 scale, so that one unit is a factor of ten. As a reminder, the Tmax is the time from dosing to the highest level. The term Cmax denotes the highest concentration seen after dosing. A word on the AUC(0-t): it is exposure summed from dosing to a finite time, without extrapolation to infinity. In general, AUC(0-inf) refers to the area under the concentration-time curve extrapolated to infinity. As a reminder, the clearance is the volume of plasma or blood freed of the substance per unit of time.

pIC50: −log10 of the molar value.

Data set [1] in a line: Cytotoxicity against human HuH7 cells measured after 24 hrs by CellTiter-Glo luminescent cell viability assay. The format is cell-based, Huh-7. A digest of the protocol:
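DENV2-infected Huh7 cells treated across a concentration range; cell viability read 24 h later. CC50 (50% cytotoxicity) derived by non-linear regression; mean ± SD of experimental duplicates, n ≥ 2 repeats.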
In general terms: In ATP-based viability assays light output follows the ATP content of the culture.

The subject of data set [2] is dengue virus type 2. Briefly: Antiviral activity against Dengue virus serotype 2 replicon harboring GVD mutant infected in HuH7 cells assessed as reduction in viral RNA translation at 2 uM measured at 6 hrs post infection by luciferase reporter gene assay relative to control. The format is functional. On the set-up: scale not given: the % may be the effect or the level left. An outline of the steps: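 Huh7 cells transfected with in vitro-transcribed nonreplicative DENV2(GVD) reporter replicon RNA, then treated immediately with compound at 2 or 10 μM. Intracellular firefly luciferase activity read 6 h post-transfection as a measure of RNA translation and expressed relative to DMSO-treated samples. Mean ± SD of experimental duplicates, n = 3 repeats.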
A general note: In antiviral work, replicon cells carry a viral genome segment that copies itself.

The subject of data set [3] is dengue virus type 2. Briefly: Antiviral activity against Dengue virus serotype 2 strain New Guinea C infected in HuH7 cells assessed as reduction in log-fold change by measuring focus forming unit at 2 uM measured at 24 hrs post infection by focus forming assay relative to control. Type of data set: functional, Thailand/NGS-C/1944. A digest of the protocol: (§1)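 DENV2-infected Huh7 cells treated with compound at 2 or 10 μM. Infectious virus secreted into culture supernatants at 24 h post-infection/treatment was titred by focus-forming assay. Result expressed as log-fold change relative to DMSO treatment.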

The test system of data set [4] is dengue virus type 2. Briefly: Antiviral activity against Dengue virus serotype 2 strain New Guinea C infected in HuH7 cells assessed as reduction in log-fold change by measuring focus forming unit at 10 uM measured at 24 hrs post infection by focus forming assay relative to control. The format is functional, Thailand/NGS-C/1944. A digest of the protocol:
as §1

Data set [5] has as its target Serine/threonine-protein kinase pim-1 (Homo sapiens, UniProt P11309). Briefly: Inhibition of recombinant full length His-tagged human PIM1 expressed in baculovirus expression system by Z'-Lyte assay. A digest of the protocol:
(§2)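 IC50 against PIM1, PIM2, BTK and BMX determined with Z′-Lyte kinase activity assays.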

For data set [6], the target named is T1, Cytoplasmic tyrosine-protein kinase BMX (Homo sapiens, UniProt P51813).
T1 sequence (P51813 whole entry): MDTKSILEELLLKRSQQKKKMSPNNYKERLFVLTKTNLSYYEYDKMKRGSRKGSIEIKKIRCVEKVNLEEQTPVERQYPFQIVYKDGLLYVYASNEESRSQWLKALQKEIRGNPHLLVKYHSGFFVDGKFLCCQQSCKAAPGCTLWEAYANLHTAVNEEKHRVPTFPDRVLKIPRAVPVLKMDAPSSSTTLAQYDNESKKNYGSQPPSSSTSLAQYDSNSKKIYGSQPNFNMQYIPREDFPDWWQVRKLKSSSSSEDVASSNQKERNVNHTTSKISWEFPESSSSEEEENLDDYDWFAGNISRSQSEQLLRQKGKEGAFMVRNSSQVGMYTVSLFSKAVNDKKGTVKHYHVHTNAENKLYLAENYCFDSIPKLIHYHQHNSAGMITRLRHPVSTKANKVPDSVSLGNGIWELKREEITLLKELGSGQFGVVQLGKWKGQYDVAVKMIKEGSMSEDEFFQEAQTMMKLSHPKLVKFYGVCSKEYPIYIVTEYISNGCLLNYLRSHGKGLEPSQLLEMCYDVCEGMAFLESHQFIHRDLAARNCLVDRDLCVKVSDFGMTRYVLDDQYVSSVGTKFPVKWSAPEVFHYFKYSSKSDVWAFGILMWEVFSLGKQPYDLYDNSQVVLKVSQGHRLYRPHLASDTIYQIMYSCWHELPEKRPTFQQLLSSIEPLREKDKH
Briefly: Inhibition of recombinant full length His-tagged human BMX cytoplasmic domain expressed in baculovirus expression system by Z'-Lyte assay. A digest of the protocol: as §2

Data set [7] deals with Tyrosine-protein kinase BTK (Homo sapiens, UniProt Q06187). Briefly: Inhibition of recombinant full length His-tagged human BTK cytoplasmic domain expressed in baculovirus expression system by Z'-Lyte assay. A digest of the protocol: as §2
Tyrosine-protein kinase BTK, sequence (Q06187 whole entry, the tested form may be a part): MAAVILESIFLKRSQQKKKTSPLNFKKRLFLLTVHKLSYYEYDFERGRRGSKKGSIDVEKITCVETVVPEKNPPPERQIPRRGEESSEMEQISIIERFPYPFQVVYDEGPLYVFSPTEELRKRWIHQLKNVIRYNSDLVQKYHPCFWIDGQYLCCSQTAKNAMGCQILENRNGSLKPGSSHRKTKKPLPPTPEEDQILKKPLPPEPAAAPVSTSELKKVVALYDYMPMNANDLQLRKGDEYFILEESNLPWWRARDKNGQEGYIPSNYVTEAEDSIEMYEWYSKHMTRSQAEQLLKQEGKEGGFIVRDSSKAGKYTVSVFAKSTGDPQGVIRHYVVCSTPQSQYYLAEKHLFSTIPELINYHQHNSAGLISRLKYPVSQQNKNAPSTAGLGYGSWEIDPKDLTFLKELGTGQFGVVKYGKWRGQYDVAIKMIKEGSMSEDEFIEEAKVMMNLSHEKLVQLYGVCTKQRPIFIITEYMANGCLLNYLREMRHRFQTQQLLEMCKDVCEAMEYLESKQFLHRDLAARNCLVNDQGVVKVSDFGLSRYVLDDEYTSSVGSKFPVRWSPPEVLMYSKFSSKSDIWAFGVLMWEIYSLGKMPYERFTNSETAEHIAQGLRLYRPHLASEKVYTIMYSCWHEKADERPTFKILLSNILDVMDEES
Data set [8] in a line: Tmax in Swiss albino mouse at 10 mg/kg, ip by LC/MS/MS method. Type of data set: ADME, organism-based. Particulars: in vivo. An outline of the steps:
(§3)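 Mouse pharmacokinetics after intravenous, oral or intraperitoneal dosing; plasma parameters derived were T1/2, Tmax, Cmax, AUClast, AUCinf, clearance, Vss and oral bioavailability F.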

The nature of data set [9]: Tmax in Swiss albino mouse at 50 mg/kg, ip by LC/MS/MS method. The format is ADME, organism-based. As to conditions: in vivo. A digest of the protocol: as §3
Data set [10] is described as follows: Cmax in Swiss albino mouse at 2 mg/kg, iv by LC/MS/MS method. Particulars: in vivo. On the set-up: dose 2 mg/kg, route intravenous. The format is ADME, organism-based. An outline of the steps: as §3
Data set [11] in a line: Cmax in Swiss albino mouse at 10 mg/kg, ip by LC/MS/MS method. Type of data set: ADME, organism-based. Also on record: dose 10 mg/kg, route intraperitoneal. As to conditions: in vivo. A digest of the protocol:
as §3

The nature of data set [12]: AUClast in Swiss albino mouse at 2 mg/kg, iv by LC/MS/MS method. The format is ADME, organism-based. On the set-up: dose 2 mg/kg, route intravenous, time 0 - last. Particulars: in vivo.
Data set [13] is described as follows: AUClast in Swiss albino mouse at 10 mg/kg, po by LC/MS/MS method. The format is ADME, organism-based. Also on record: dose 10 mg/kg, time 0 - last, route oral. Particulars: in vivo.
The nature of data set [14]: AUClast in Swiss albino mouse at 50 mg/kg, ip by LC/MS/MS method. Also on record: dose 50 mg/kg, route intraperitoneal, time 0 - last. Type of data set: ADME, organism-based. As to conditions: in vivo.
Data set [15] in a line: AUC (infinity) in Swiss albino mouse at 10 mg/kg, po by LC/MS/MS method. The format is ADME, organism-based. On the set-up: dose 10 mg/kg, route oral, time infinity. As to conditions: in vivo.
Data set [16] in a line: Clearance in Swiss albino mouse at 2 mg/kg, iv by LC/MS/MS method. The format is ADME, organism-based. Particulars: in vivo. A digest of the protocol: as §3
The nature of data set [17]: Volume of distribution at steady state in Swiss albino mouse at 2 mg/kg, iv by LC/MS/MS method. Type of data set: ADME, organism-based. Particulars: in vivo, read-out: Vdss. An outline of the steps:
as §3

Serine/threonine-protein kinase pim-1, sequence (P11309 whole entry): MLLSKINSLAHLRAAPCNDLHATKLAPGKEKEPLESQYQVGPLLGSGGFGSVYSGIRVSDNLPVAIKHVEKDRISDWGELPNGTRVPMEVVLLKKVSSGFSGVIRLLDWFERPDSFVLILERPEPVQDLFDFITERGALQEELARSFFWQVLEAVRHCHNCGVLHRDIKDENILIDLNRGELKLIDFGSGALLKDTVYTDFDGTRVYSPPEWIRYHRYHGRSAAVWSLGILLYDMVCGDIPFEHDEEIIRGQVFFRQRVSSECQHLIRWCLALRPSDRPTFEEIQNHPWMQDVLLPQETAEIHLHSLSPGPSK

In the case of `Cc1ccc(-n2c(=O)ccc3ccc4ccc(-c5cnn(C)c5)cc4c32)cc1NC(=O)/C=C/CN(C)C`, the 50% cytotoxic concentration (CC50) at 24 h in data set [1] fell in the range of 12 to 20 µM. For the same compound, the Activity with dengue virus type 2 [2] worked out at 65%; with dengue virus type 2 [3] it was 4 log10FFU/ml; with dengue virus type 2 [4] it was 4 log10FFU/ml. The negative logarithm of the IC50 (pIC50) is 5.75 in [5], 5.62 in [6] and 6.04 in [7]. The time of peak concentration (Tmax) in data set [8] was 15 min; in data set [9], 4.8 min. The figures for the Cmax in data set [10] and in data set [11] were 462 ng/mL and 787 ng/mL, respectively. Moreover, the area under the curve AUC(0-t) in data set [12] is 161 ng·h/mL; in data set [13], 95.4 ng·h/mL; in [14] it was 8220 ng·h/mL. In data set [15], this compound gave an area under the curve AUC(0-inf) of 118 ng·h/mL. In addition, the clearance in [16] was found to be 199 mL/min/kg. Besides, the Vd in data set [17] was determined as 9.58 L/kg.
